Measurements reported in ChEMBL document CHEMBL1124493, “Synthesis and tumor uptake of 5-82Br- and 5-131I-labeled 5-halo-1-(2-fluoro-2-deoxy-beta-D-ribofuranosyl)uracils” (J Med Chem, 1989).
Each block holds one compound with its values, some of them ahead of it.

How the values were obtained:
[1] = species on record: Mus musculus; experiment: Urinary [131I]- compound observed in BDF1 female mice bearing lewis lung tumor after 0-0.5 h of injected [131I]-compound; assay type: functional, tissue-based; conditions: Urine
[2] = test system: Mus musculus; experiment: Biodistribution of intravenously injected [131I]-labeled compound in liver of BDF1 female mice bearing subcutaneous Lewis lung carcinoma after 24 hours; assay type: ADME, organism-based; conditions: in vivo, iv
Outline: (§1)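 Female BDF1 mice bearing subcutaneous Lewis lung carcinoma received a single intravenous dose of 0.5-1.8 μg of the 131I-labeled nucleoside (55-110 kBq). They were sacrificed at set times, and tissues were weighed wet and γ-counted. Activity is expressed as percent of injected dose per gram of wet tissue, given as mean ± standard deviation for six animals.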

[3] = test system: Mus musculus; experiment: Biodistribution of intravenously injected [131I]-labeled compound in liver of BDF1 female mice bearing subcutaneous Lewis lung carcinoma after 8 hours; assay type: ADME, organism-based; conditions: in vivo, iv; outline: as §1
[4] = test system: Mus musculus; experiment: Biodistribution of intravenously injected [131I]-labeled compound in spleen of BDF1 female mice bearing subcutaneous Lewis lung carcinoma after 2 hours; assay type: ADME, organism-based; conditions: in vivo, iv
Outline: (§2)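 Female BDF1 mice with subcutaneous Lewis lung carcinoma given i.v. 0.5-1.8 μg of 131I-labeled nucleoside (55-110 kBq). Killed at set times. Tissues weighed wet and γ-counted. Radioactivity expressed as percent injected dose per gram wet tissue, mean ± SD of six animals.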

[5] = test system: Mus musculus; experiment: Biodistribution of intravenously injected [131I]-labeled compound in lung of BDF1 female mice bearing subcutaneous Lewis lung carcinoma after 2 hours; assay type: ADME, organism-based; conditions: in vivo, iv; outline: as §1
[6] = test system: Mus musculus; experiment: Biodistribution of intravenously injected [131I]-labeled compound in liver of BDF1 female mice bearing subcutaneous Lewis lung carcinoma after 1 hours; assay type: ADME, organism-based; conditions: in vivo, iv; outline: as §1
[7] = species on record: Mus musculus; experiment: Urinary [131I]5-iodouracil observed in BDF1 female mice bearing lewis lung tumor after 2-3 h of injected [131I]-compound; assay type: functional, tissue-based; conditions: Urine
[8] = test system: Mus musculus; experiment: Biodistribution of intravenously injected [131I]-labeled compound in heart of BDF1 female mice bearing subcutaneous Lewis lung carcinoma after 0.25 hours; assay type: ADME, organism-based; conditions: in vivo, iv; outline: as §1
[9] = test system: Mus musculus; experiment: Biodistribution of intravenously injected [131I]-labeled compound in heart of BDF1 female mice bearing subcutaneous Lewis lung carcinoma after 8 hours; assay type: ADME, organism-based; conditions: in vivo, iv; outline: as §1
[10] = test system: Mus musculus; experiment: Biodistribution of intravenously injected [131I]-labeled compound in gut of BDF1 female mice bearing subcutaneous Lewis lung carcinoma after 1 hours; assay type: ADME, organism-based; conditions: in vivo, iv; outline: as §1
[11] = species on record: Mus musculus; experiment: Other urinary compounds observed in BDF1 female mice bearing lewis lung tumor after 0-0.5 hr of injected [131I]-compound; assay type: functional, tissue-based; conditions: Urine
[12] = test system: Mus musculus; experiment: Biodistribution of intravenously injected [131I]-labeled compound in bone of BDF1 female mice bearing subcutaneous Lewis lung carcinoma after 24 hours; assay type: ADME, organism-based, Bone element; conditions: in vivo, iv; outline: as §1
[13] = test system: Mus musculus; experiment: Biodistribution of intravenously injected [131I]-labeled compound in skin of BDF1 female mice bearing subcutaneous Lewis lung carcinoma after 2 hours; assay type: ADME, organism-based, Zone of skin; conditions: in vivo, iv; outline: as §2
[14] = test system: Mus musculus; experiment: Biodistribution of intravenously injected [131I]-labeled compound in liver of BDF1 female mice bearing subcutaneous Lewis lung carcinoma after 2 hours; assay type: ADME, organism-based; conditions: in vivo, iv; outline: as §1
[15] = test system: Mus musculus; experiment: Biodistribution of intravenously injected [131I]-labeled compound in gut of BDF1 female mice bearing subcutaneous Lewis lung carcinoma after 24 hours; assay type: ADME, organism-based; conditions: in vivo, iv; outline: as §1
[16] = test system: Mus musculus; experiment: Biodistribution of intravenously injected [131I]-labeled compound in skin of BDF1 female mice bearing subcutaneous Lewis lung carcinoma after 4 hours; assay type: ADME, organism-based, Zone of skin; conditions: in vivo, iv; outline: as §2
[17] = species on record: Mus musculus; experiment: Urinary iodide observed in BDF1 female mice bearing lewis lung tumor after 6-7 hr of injected [131I]-compound; assay type: functional, tissue-based; conditions: Urine
[18] = test system: Mus musculus; experiment: Biodistribution of intravenously injected [131I]-labeled compound in kidney of BDF1 female mice bearing subcutaneous Lewis lung carcinoma after 0.25 hours; assay type: ADME, organism-based; conditions: in vivo, iv; outline: as §1
[19] = test system: Mus musculus; experiment: Biodistribution of intravenously injected [131I]-labeled compound in tumor of BDF1 female mice bearing subcutaneous Lewis lung carcinoma after 8 hours; assay type: ADME, organism-based; conditions: in vivo, iv; outline: as §2
[20] = test system: Mus musculus; experiment: Biodistribution of intravenously injected [131I]-labeled compound in bone of BDF1 female mice bearing subcutaneous Lewis lung carcinoma after 0.5 hours; assay type: ADME, organism-based, Bone element; conditions: in vivo, iv; outline: as §1
[21] = test system: Mus musculus; experiment: Biodistribution of intravenously injected [131I]-labeled compound in blood of BDF1 female mice bearing subcutaneous Lewis lung carcinoma after 0.50 hours; assay type: ADME, organism-based; conditions: in vivo, iv, 0.5 h; outline: as §1
[22] = test system: Mus musculus; experiment: Biodistribution of intravenously injected [82Br]-labeled compound in bone of BDF1 female mice bearing subcutaneous Lewis lung carcinoma after 2 hours; assay type: ADME, organism-based, Bone element; conditions: in vivo, iv
Outline: (§3)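 82Br-labeled nucleoside given intravenously to female BDF1 mice bearing subcutaneous Lewis lung carcinoma, at 47-130 μg carrying 20-60 kBq. Mice sacrificed at each time point. Wet-weighed tissues γ-counted. Values are percent injected dose per gram wet tissue, mean ± SD, n = 6.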

[23] = test system: Mus musculus; experiment: Biodistribution of intravenously injected [82Br]-labeled compound in spleen of BDF1 female mice bearing subcutaneous Lewis lung carcinoma after 2 hours; assay type: ADME, organism-based; conditions: in vivo, iv
[24] = test system: Mus musculus; experiment: Biodistribution of intravenously injected [82Br]-labeled compound in blood of BDF1 female mice bearing subcutaneous Lewis lung carcinoma after 8 hours; assay type: ADME, organism-based; conditions: in vivo, iv; outline: as §3
[25] = test system: Mus musculus; experiment: Biodistribution of intravenously injected [82Br]-labeled compound in liver of BDF1 female mice bearing subcutaneous Lewis lung carcinoma after 8 hours; assay type: ADME, organism-based; conditions: in vivo, iv
Outline: (§4)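 Female BDF1 mice with subcutaneous Lewis lung carcinoma given an iv injection of [82Br]-labelled nucleoside, 47-130 μg carrying 20-60 kBq 82Br. Tissues were excised, weighed wet and γ-counted. Values are percent injected dose per gram of wet tissue, mean ± standard deviation of six animals, with organ-to-tumour ratios derived.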

[26] = test system: Mus musculus; experiment: Biodistribution of intravenously injected [82Br]-labeled compound in tumor of BDF1 female mice bearing subcutaneous Lewis lung carcinoma after 0.25 hours; assay type: ADME, organism-based; conditions: in vivo, iv
[27] = test system: Mus musculus; experiment: Biodistribution of intravenously injected [82Br]-labeled compound in heart of BDF1 female mice bearing subcutaneous Lewis lung carcinoma after 1 hours; assay type: ADME, organism-based; conditions: in vivo, iv; outline: as §4
[28] = test system: Mus musculus; experiment: Biodistribution of intravenously injected [82Br]-labeled compound in tumor of BDF1 female mice bearing subcutaneous Lewis lung carcinoma after 0.50 hours; assay type: ADME, organism-based; conditions: in vivo, iv, 0.5 h
[29] = test system: Mus musculus; experiment: Biodistribution of intravenously injected [82Br]-labeled compound in muscle of BDF1 female mice bearing subcutaneous Lewis lung carcinoma after 0.25 hours; assay type: ADME, organism-based, Muscle tissue; conditions: in vivo, iv; outline: as §4
[30] = test system: Mus musculus; experiment: Biodistribution of intravenously injected [82Br]-labeled compound in tumor of BDF1 female mice bearing subcutaneous Lewis lung carcinoma after 8 hours; assay type: ADME, organism-based; conditions: in vivo, iv
[31] = test system: Mus musculus; experiment: Biodistribution of intravenously injected [82Br]-labeled compound in kidney of BDF1 female mice bearing subcutaneous Lewis lung carcinoma after 8 hours; assay type: ADME, organism-based; conditions: in vivo, iv; outline: as §4
[32] = test system: Mus musculus; experiment: Biodistribution of intravenously injected [82Br]-labeled compound in heart of BDF1 female mice bearing subcutaneous Lewis lung carcinoma after 2 hours; assay type: ADME, organism-based; conditions: in vivo, iv; outline: as §4
[33] = test system: Mus musculus; experiment: Biodistribution of intravenously injected [82Br]-labeled compound in gut of BDF1 female mice bearing subcutaneous Lewis lung carcinoma after 24 hours; assay type: ADME, organism-based; conditions: in vivo, iv; outline: as §4
[34] = test system: Mus musculus; experiment: Biodistribution of intravenously injected [82Br]-labeled compound in gut of BDF1 female mice bearing subcutaneous Lewis lung carcinoma after 1 hours; assay type: ADME, organism-based; conditions: in vivo, iv; outline: as §3
[35] = test system: Mus musculus; experiment: Biodistribution of intravenously injected [82Br]-labeled compound in muscle of BDF1 female mice bearing subcutaneous Lewis lung carcinoma after 0.5 hours; assay type: ADME, organism-based, Muscle tissue; conditions: in vivo, iv; outline: as §4
[36] = test system: Mus musculus; experiment: Biodistribution of intravenously injected [82Br]-labeled compound in lung of BDF1 female mice bearing subcutaneous Lewis lung carcinoma after 0.5 hours; assay type: ADME, organism-based; conditions: in vivo, iv; outline: as §4
[37] = test system: Mus musculus; experiment: Biodistribution of intravenously injected [82Br]-labeled compound in bone of BDF1 female mice bearing subcutaneous Lewis lung carcinoma after 4 hours; assay type: ADME, organism-based, Bone element; conditions: in vivo, iv; outline: as §3
[38] = test system: Mus musculus; experiment: Biodistribution of intravenously injected [82Br]-labeled compound in gut of BDF1 female mice bearing subcutaneous Lewis lung carcinoma after 4 hours; assay type: ADME, organism-based; conditions: in vivo, iv; outline: as §4
[39] = test system: Mus musculus; experiment: Biodistribution of intravenously injected [82Br]-labeled compound in blood of BDF1 female mice bearing subcutaneous Lewis lung carcinoma after 2 hours; assay type: ADME, organism-based; conditions: in vivo, iv; outline: as §3

- Injected dose/g [2]: 0.1%
- Injected dose/g [3]: 1.4%
- Injected dose/g [4]: 1.8%
- Injected dose/g [5]: 5.1%
- Injected dose/g [6]: 3.6%
- Injected dose/g [8]: 7%
- Injected dose/g [9]: 1.6%
- Injected dose/g [10]: 2.5%
- Injected dose/g [12]: 0.07%
- Injected dose/g [13]: 3.2%
- Injected dose/g [14]: 2.8%
- Injected dose/g [15]: 0.07%
- Injected dose/g [16]: 3.5%
- Injected dose/g [18]: 21.1%
- Injected dose/g [19]: 1.9%
- Injected dose/g [20]: 1.8%
- Injected dose/g [21]: 16%
Structure (SMILES): O=c1[nH]c(=O)n([C@@H]2O[C@H](CO)[C@@H](O)[C@H]2F)cc1I
- Radioactive constituents [1]: 90.8%
- Radioactive constituents [7]: 0%
- Radioactive constituents [11]: 2.6%
- Radioactive constituents [17]: 39.8%

- Injected dose/g [22]: 0.26%
- Injected dose/g [23]: 0.35%
- Injected dose/g [24]: 0.72%
- Injected dose/g [25]: 0.28%
- Injected dose/g [26]: 1.39%
- Injected dose/g [27]: 0.44%
- Injected dose/g [28]: 0.95%
- Injected dose/g [29]: 0.89%
- Injected dose/g [30]: 0.46%
- Injected dose/g [31]: 0.53%
- Injected dose/g [32]: 0.48%
- Injected dose/g [33]: 0.22%
- Injected dose/g [34]: 0.42%
- Injected dose/g [35]: 0.4%
- Injected dose/g [36]: 0.91%
- Injected dose/g [37]: 0.17%
- Injected dose/g [38]: 0.28%
- Injected dose/g [39]: 0.79%
Structure (SMILES): O=c1[nH]c(=O)n([C@H]2O[C@@H](CO)[C@H](O)[C@H]2F)cc1Br
